Test results published in ChEMBL document CHEMBL1765010, “Reversible competitive α-ketoheterocycle inhibitors of fatty acid amide hydrolase containing additional conformational constraints in the acyl side chain: orally active, long-acting analgesics” (J Med Chem, 2011).
Activity calls are given as the source filed them. No cut-off for these calls is given here.

Experiments:
Mus musculus [1] = experiment: Inhibition of FAAH in C57Bl/6J mouse brain assessed as increase of anandamide level at 10 mg/kg, po; type: functional; parameters: scale not given: the % may be the effect or the level left
Summary of the method: (§1)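 Male C57Bl/6J mice (<6 months, 20–28 g) given compound orally as a PEG300 solution at 10, 25 or 50 mg/kg, with 3 mice per group in the 50 mg/kg p.o. comparison; brains collected 1 h post-dose. Lipids extracted in CHCl3:MeOH:Tris pH 8.0 with deuterated internal standards, then measured by C18 LC-ESI-MS/MS relative to vehicle-treated mice.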

[2] = biological target: T1, Fatty-acid amide hydrolase 1 (Homo sapiens) (UniProt O00519); experiment: Competitive inhibition of full-length human FAAH expressed in COS-7 cells by Lineweaver-Burk analysis; type: cell-based
T1 sequence (whole entry): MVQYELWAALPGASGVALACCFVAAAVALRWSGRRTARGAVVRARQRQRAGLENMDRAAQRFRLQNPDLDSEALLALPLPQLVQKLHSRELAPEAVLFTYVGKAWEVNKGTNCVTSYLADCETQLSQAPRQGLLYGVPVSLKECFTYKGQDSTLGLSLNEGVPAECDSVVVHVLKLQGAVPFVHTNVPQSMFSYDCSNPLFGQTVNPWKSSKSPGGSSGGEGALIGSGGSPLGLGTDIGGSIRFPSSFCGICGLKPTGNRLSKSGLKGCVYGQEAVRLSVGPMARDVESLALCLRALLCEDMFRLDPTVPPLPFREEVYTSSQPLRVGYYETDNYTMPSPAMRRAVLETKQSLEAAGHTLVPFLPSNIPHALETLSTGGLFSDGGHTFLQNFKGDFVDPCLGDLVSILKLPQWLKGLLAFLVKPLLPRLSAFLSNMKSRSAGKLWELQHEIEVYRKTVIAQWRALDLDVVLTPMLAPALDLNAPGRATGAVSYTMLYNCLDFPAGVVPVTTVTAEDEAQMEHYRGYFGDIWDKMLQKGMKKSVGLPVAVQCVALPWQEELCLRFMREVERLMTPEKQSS
Summary of the method: (§2)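 Solubilized membrane lysate of COS-7 cells transiently transfected with full-length human FAAH cDNA. Aliquots quenched in 0.1 N HCl at three times; oleamide/oleic acid extracted into EtOAc and separated by TLC. Initial rates (≤10–20% conversion) analysed by Lineweaver–Burk plot.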

Mus musculus [3] = experiment: Toxicity in C57BL/6 mouse assessed as hypomotility at 50 mg/kg, po; type: organism-based; parameters: dose 50 mg/kg, route oral; conditions: in vivo
Mus musculus [4] = experiment: Analgesic activity in C57BL/6 mouse chronic constriction injury model assessed as reversal of von Frey filament-induced mechanical allodynia at 50 mg/kg, po measured up to 6 hrs; type: functional, organism-based; parameters: dose 50 mg/kg
Summary of the method: (§3)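 Male C57BL/6 mice with sciatic nerve chronic constriction injury (two silk ligatures, isoflurane anesthesia), tested from 10 days post-surgery after 2 days of apparatus habituation. Single oral dose in PEG300 or vehicle. Blinded observer tested ipsilateral and contralateral paws at 1, 3, 6 and 9 h: von Frey up-down method (0.16–6.0 g filaments, 5 stimuli each) and acetone-induced cold response. n = 9–10; mean ± SEM.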

[5] = biological target: T1, Fatty-acid amide hydrolase 1 (Homo sapiens); experiment: Reversible inhibition of full-length human FAAH expressed in COS-7 cells by Lineweaver-Burk analysis; type: cell-based; summary of the method: as §2
Mus musculus [6] = experiment: Inhibition of FAAH in C57Bl/6J mouse liver assessed as increase of N-palmitoyl ethanolamine level at 30 mg/kg, ip after 1 hr relative to control; type: functional; conditions: route intraperitoneal
Mus musculus [7] = experiment: Inhibition of FAAH in C57Bl/6J mouse liver assessed as increase of anandamide level at 30 mg/kg, ip after 1 hr relative to control; type: functional; conditions: route intraperitoneal
Mus musculus [8] = experiment: Inhibition of FAAH in C57Bl/6J mouse brain assessed as increase of arachidonic acid level at 30 mg/kg, ip after 1 hr relative to control; type: functional; conditions: route intraperitoneal
Summary of the method: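 Male C57Bl/6J mice (<6 months, 20–28 g) dosed i.p. at 30 mg/kg in 18:1:1 saline:ethanol:emulphor emulsion; brains taken 1 h later. One mouse in the initial screen, 3 per group in the follow-up. Brain homogenized in CHCl3:MeOH:Tris pH 8.0 with deuterated lipid standards; organic extract quantified by reverse-phase C18 LC-ESI-MS/MS against vehicle controls.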

Mus musculus [9] = experiment: Inhibition of FAAH in C57Bl/6J mouse brain assessed as increase of N-palmitoyl ethanolamine level at 50 mg/kg, po after 1 hr relative to control; type: functional; summary of the method: as §1
Mus musculus [10] = experiment: Toxicity in C57BL/6 mouse assessed as catalepsy at 50 mg/kg, po; type: organism-based; parameters: dose 50 mg/kg, route oral; conditions: in vivo
Mus musculus [11] = experiment: Toxicity in C57BL/6 mouse assessed as hypothermia at 50 mg/kg, po; type: organism-based; parameters: dose 50 mg/kg, route oral; conditions: in vivo
Mus musculus [12] = experiment: Inhibition of FAAH in C57Bl/6J mouse liver assessed as increase of 2-arachidonoylglycerol level at 30 mg/kg, ip after 1 hr relative to control; type: functional; conditions: route intraperitoneal
Mus musculus [13] = experiment: Analgesic activity in C57BL/6 mouse chronic constriction injury model assessed as reversal of acetone-induced cold allodynia at 50 mg/kg, po measured up to 9 hrs; type: functional, organism-based; parameters: dose 50 mg/kg; summary of the method: as §3
Mus musculus [14] = experiment: Inhibition of FAAH in po dosed C57Bl/6J mouse brain assessed as increase of N-palmitoyl ethanolamine level after 1 hr relative to control; type: functional, organism-based; conditions: in the assay text read “anandamide” for “N-palmitoyl ethanolamine”
Summary of the method: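 Male C57Bl/6J mice (<6 months, 20–28 g) given a single oral dose as a PEG300 solution. Brains were homogenized in CHCl3:MeOH:Tris pH 8.0 containing deuterated internal standards. The organic extract was analysed by reverse-phase C18 LC–ESI triple-quadrupole MS for anandamide, PEA, OEA and 2-AG. Dose series (10, 25, 50 mg/kg) was sampled at 1 h; the 50 mg/kg time course ran to 9 h. Three mice per group in the i.p./p.o. comparison.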

[15] = biological target: T2, Fatty-acid amide hydrolase 1 (Rattus norvegicus, UniProt P97612); experiment: Inhibition of rat recombinant FAAH expressed in Escherichia coli assessed as [14C]-labeled oleamide to oleic acid conversion
T2 sequence (P97612 whole entry): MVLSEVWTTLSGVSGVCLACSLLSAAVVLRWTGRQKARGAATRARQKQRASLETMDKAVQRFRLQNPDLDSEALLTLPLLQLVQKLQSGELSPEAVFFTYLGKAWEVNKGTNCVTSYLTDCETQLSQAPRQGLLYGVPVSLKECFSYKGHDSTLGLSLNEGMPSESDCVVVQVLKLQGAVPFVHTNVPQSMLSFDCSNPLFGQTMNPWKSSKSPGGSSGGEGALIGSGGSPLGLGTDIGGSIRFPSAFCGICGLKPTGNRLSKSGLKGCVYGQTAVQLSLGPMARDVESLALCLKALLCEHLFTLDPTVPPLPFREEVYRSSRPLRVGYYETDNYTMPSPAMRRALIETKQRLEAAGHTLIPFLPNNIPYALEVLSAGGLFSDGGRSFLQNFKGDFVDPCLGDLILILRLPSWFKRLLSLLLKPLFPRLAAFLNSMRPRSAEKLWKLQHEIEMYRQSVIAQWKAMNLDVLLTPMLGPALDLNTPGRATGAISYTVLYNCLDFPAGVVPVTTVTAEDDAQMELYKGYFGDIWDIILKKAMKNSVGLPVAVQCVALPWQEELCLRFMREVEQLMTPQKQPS

## O=C(c1ncc(-c2ccccn2)o1)[C@H]1CCc2cc(Oc3ccccc3)ccc2C1
Mus musculus [1]
  Activity: >90%
[2]
  inhibition: Active
Mus musculus [3]
  Activity: Non-toxic
Mus musculus [4]
  Activity: Active
[5]
  inhibition: Active
Mus musculus [6]
  fold change (FC): 3.6
Mus musculus [7]
  fold change (FC): 6
Mus musculus [8]
  fold change (FC): 0.8
Mus musculus [9]
  fold change (FC): 7.7
Mus musculus [10]
  Activity: Non-toxic
Mus musculus [11]
  Activity: Non-toxic
Mus musculus [12]
  fold change (FC): 0.8
Mus musculus [13]
  Activity: Active
Mus musculus [14]
  Activity: Dose-dependent effect
[15]
  Ki: 4.4 nM
